Blank lines part the entries; values can stand above or below the compound they belong to. Active and inactive are the calls of the source. No cut-off for these calls is given here.
Tests used:
[1] = target: T1, Prostaglandin G/H synthase 1 (Ovis aries, UniProt P05979); test: Inhibition of ovine COX-1 by colorimetric assay
T1 sequence (P05979 whole entry): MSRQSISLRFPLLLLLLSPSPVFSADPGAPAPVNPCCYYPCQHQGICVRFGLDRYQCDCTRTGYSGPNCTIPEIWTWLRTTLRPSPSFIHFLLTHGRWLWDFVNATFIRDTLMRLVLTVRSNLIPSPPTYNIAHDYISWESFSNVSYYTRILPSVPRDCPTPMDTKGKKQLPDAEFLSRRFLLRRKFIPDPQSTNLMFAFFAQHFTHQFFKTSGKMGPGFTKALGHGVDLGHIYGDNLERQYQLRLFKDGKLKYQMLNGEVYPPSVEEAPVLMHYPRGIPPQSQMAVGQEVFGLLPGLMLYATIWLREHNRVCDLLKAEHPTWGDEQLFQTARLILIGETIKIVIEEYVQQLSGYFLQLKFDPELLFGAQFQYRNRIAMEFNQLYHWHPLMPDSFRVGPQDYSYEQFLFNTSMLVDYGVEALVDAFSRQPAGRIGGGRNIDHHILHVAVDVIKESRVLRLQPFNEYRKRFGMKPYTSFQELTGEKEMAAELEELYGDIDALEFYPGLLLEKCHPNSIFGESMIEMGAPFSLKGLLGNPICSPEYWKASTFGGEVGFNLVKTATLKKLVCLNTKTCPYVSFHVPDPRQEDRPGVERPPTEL
In short: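 Ovine COX-1 enzyme kit, run following the manufacturer's instructions; IC50 reported as mean of three replicates.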

Prostaglandin E synthase = target: T2, Prostaglandin E synthase (Homo sapiens, UniProt O14684); test: Inhibition of human mPGE2S1 using PGH2 as substrate measured after 5 mins by ELISA method
T2 sequence (O14684 whole entry): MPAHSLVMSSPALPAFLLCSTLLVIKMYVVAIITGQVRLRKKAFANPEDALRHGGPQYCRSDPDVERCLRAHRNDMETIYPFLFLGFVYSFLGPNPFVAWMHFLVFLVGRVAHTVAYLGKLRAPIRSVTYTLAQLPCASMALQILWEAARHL
In short: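 Cell-free assay using microsomes from interleukin-1β-stimulated human A549 lung carcinoma cells as enzyme source. Reaction contained 20 μM PGH2 and 2.5 mM glutathione with serial inhibitor dilutions, 5 min at room temperature. Stopped with SnCl2, which converts leftover PGH2 to PGF2α. PGE2 measured by ELISA; IC50 ± SD from log dose–response curve.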

RAW264.7 [2] = test: Cytotoxicity against mouse RAW264.7 cells measured after 72 hrs by MTT assay; assay type: functional, cell-based
In short: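 RAW264.7 cells were seeded at 4 × 10³ per well with compound (100 to 0.4 μg/ml, in DMSO) for 72 h at 37 °C, 5% CO2. MTT (5 mg/ml solution) was added for 4 h, formazan dissolved in DMSO, and absorbance read at 490 nm.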

Rattus norvegicus = test: Antiinflammatory activity in formalin-induced paw edema in Wistar rat model assessed as reduction in paw edema volume at 5 mg/kg, po administered once daily via gavage by 7 days by vernier caliper method; assay type: functional, organism-based; details: time 7.0 day
[3] = Inhibition of soybean 15-LOX; set-up: species or system Glycine max
In short: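 Soybean 15-LOX activity measured with a lipoxygenase inhibitor screening kit per the manufacturer's instructions; IC50 determined.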

RAW264.7 [4] = test: Antiinflammatory activity against LPS-induced mouse RAW264.7 cells assessed as downregulation of COX-2 level at 50 ug/ml incubated for 24 hrs by RT-PCR analysis relative to control; assay type: functional; details: dose 50 µg/ml
[5] = Toxicity in Wistar rat assessed as effect on gastric ulcer measured after 8 days; details: in vivo, 192 h, time 8 day
In short: (§1)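 Female Wistar rats dosed for eight days; stomachs then removed for gross inspection of ulceration and histology on H&E-stained sections.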

RAW264.7 [6] = test: Antiinflammatory activity against LPS-induced mouse RAW264.7 cells assessed as upregulation of IL-10 level at 50 ug/ml incubated for 24 hrs by RT-PCR analysis relative to control; assay type: functional; details: dose 50 µg/ml
RAW264.7 [7] = test: Antiinflammatory activity against LPS-induced mouse RAW264.7 cells assessed as downregulation of TNF-alpha level at 50 ug/ml incubated for 24 hrs by RT-PCR analysis relative to control; assay type: functional; details: dose 50 µg/ml
[8] = Toxicity in Wistar rat assessed as effect on epithelium measured after 8 days by H and E staining based analysis; details: in vivo, 192 h, time 8 day; in short: as §1
[9] = Toxicity in Wistar rat assessed as dilation of submucosal blood vessels measured after 8 days by H and E staining based analysis; details: 192 h, time 8 day; in short: as §1
[10] = Toxicity in Wistar rat assessed as increase in submucosal inflammatory cells measured after 8 days by H and E staining based analysis; details: 192 h, time 8 day; in short: as §1
RAW264.7 [11] = test: Antiinflammatory activity against LPS-induced mouse RAW264.7 cells assessed as downregulation of iNOS level at 50 ug/ml incubated for 24 hrs by RT-PCR analysis relative to control; assay type: functional; details: dose 50 µg/ml
RAW264.7 [12] = test: Antiinflammatory activity against LPS-induced mouse RAW264.7 cells assessed as downregulation of IL-1 beta level at 50 ug/ml incubated for 24 hrs by RT-PCR analysis relative to control; assay type: functional; details: dose 50 µg/ml
[13] = Toxicity in Wistar rat assessed as abundant submucosal infiltration measured after 8 days by H and E staining based analysis; details: in vivo, 192 h, time 8 day; in short: as §1
[14] = Toxicity in Wistar rat assessed as congested vessels measured after 8 days by H and E staining based analysis; details: in vivo, 192 h, time 8 day; in short: as §1
[15] = Toxicity in Wistar rat assessed as effect on ulceration measured after 8 days by H and E staining based analysis; details: in vivo, 192 h, time 8 day; in short: as §1

IC50 [1]: 9.82 µM
IC50 (Prostaglandin E synthase): 4.9 µM
IC50 [3]: 3.05 µM
Compound: COc1ccc2occ(/C=N/NC(=O)OCc3ccccc3)c(=O)c2c1
Activity (RAW264.7 [2]): inactive
Activity (Rattus norvegicus): Active
Activity (RAW264.7 [4]): 33%
Activity [5]: Non-Toxic
Activity (RAW264.7 [6]): 43%
Activity (RAW264.7 [7]): 32%
Activity [8]: Non-Toxic
Activity [9]: Toxic
Activity [10]: Toxic
Activity (RAW264.7 [11]): 32%
Activity (RAW264.7 [12]): 54%

IC50 [1]: 6.01 µM
IC50 [3]: 4.59 µM
Compound: COC(=O)N/N=C/c1coc2cc(OC)ccc2c1=O

IC50 [1]: 7.43 µM
IC50 (Prostaglandin E synthase): 3.7 µM
IC50 [3]: 2.77 µM
Compound: COC(=O)N/N=C/c1coc2ccccc2c1=O

Compound: O=C([O-])Cc1ccccc1Nc1c(Cl)cccc1Cl.[Na+] [DICLOFENAC SODIUM]
Activity [13]: Toxic
Activity [8]: Non-Toxic
Activity [14]: Toxic

IC50 [1]: 11.1 µM
IC50 (Prostaglandin E synthase): 2.8 µM
IC50 [3]: 2.39 µM
Compound: COc1ccc2c(=O)c(/C=N/NC(=O)OCc3ccccc3)coc2c1
Activity (RAW264.7 [2]): inactive
Activity (Rattus norvegicus): Active
Activity (RAW264.7 [4]): 33%
Activity [5]: Non-Toxic
Activity (RAW264.7 [6]): 43%
Activity (RAW264.7 [7]): 32%
Activity [8]: Non-Toxic
Activity [9]: Toxic
Activity [10]: Toxic
Activity (RAW264.7 [11]): 32%
Activity (RAW264.7 [12]): 54%

IC50 [1]: 3.62 µM
IC50 [3]: 4.31 µM
Compound: CN/N=C/c1coc2cc(OC)ccc2c1=O

Compound: O=c1c(O)c(-c2ccc(O)c(O)c2)oc2cc(O)cc(O)c12 [QUERCETIN]
IC50 [3]: 3.34 µM

IC50 [1]: 6.92 µM
IC50 [3]: 4.08 µM
Compound: COC(=O)N/N=C/c1coc2ccc(OC)cc2c1=O

IC50 [1]: 4.04 µM
IC50 [3]: 4.44 µM
Compound: CN/N=C/c1coc2ccccc2c1=O

IC50 [1]: 8.67 µM
IC50 [3]: 3.25 µM
Compound: CN/N=C/c1coc2ccc(OC)cc2c1=O

IC50 (Prostaglandin E synthase): 20.1 µM
Compound: Cc1ccc(-c2cc(C(F)(F)F)nn2-c2ccc(S(N)(=O)=O)cc2)cc1 [CELECOXIB]
Activity [15]: Non-Toxic

IC50 [1]: 12.2 µM
IC50 (Prostaglandin E synthase): 4.1 µM
IC50 [3]: 1.72 µM
Compound: O=C(N/N=C/c1coc2ccccc2c1=O)OCc1ccccc1
Activity (RAW264.7 [2]): inactive
Activity (Rattus norvegicus): Active
Activity (RAW264.7 [4]): 33%
Activity [13]: Toxic
Activity [5]: Non-Toxic
Activity (RAW264.7 [6]): 43%
Activity (RAW264.7 [7]): 32%
Activity [8]: Non-Toxic
Activity [14]: Toxic
Activity (RAW264.7 [11]): 32%
Activity (RAW264.7 [12]): 54%

From ChEMBL document CHEMBL5543076, “Chromone-based small molecules for multistep shutdown of arachidonate pathway: Simultaneous inhibition of COX-2, 15-LOX and mPGES-1 enzymes” (Eur J Med Chem, 2024)
